In ChEMBL document CHEMBL4725346, “Syntheses and Evaluation of New Bisacridine Derivatives for Dual Binding of G-Quadruplex and i-Motif in Regulating Oncogene c-myc Expression” (J Med Chem, 2020):
Calls of active or inactive are those of the source. The calls are words filed in the database; no cut-off is given here.

How the values were obtained:
[1] = Stabilization of 5'-FAM/3'-TAMRA labeled hairpin DNA F10T (unknown origin) assessed as change in melting temperature at 1 uM by FRET assay (reference value: 59.1 degreeC)
[2] = Stabilization of c-myc promoter i-motif DNA Py33 (unknown origin) assessed as decrease in negative peak intensity at pH 5.5 measured at 260 nanometer by CD spectroscopy
In short: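 Py33 at 1 µM in 1× BPES pH 5.5 (pH 6.8 random-coil reference), with or without ligand. Annealed at 95 °C for 5 min, cooled, kept at 4 °C overnight. CD spectra in a 4 mm cuvette over 230–350 nm, three scans averaged, buffer-corrected; peaks followed at 288 and 260 nm.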

Quadruplex DNA [3] = assay: Binding affinity to 5'-biotin labeled c-myc promoter G-quadruplex DNA Pu27 (unknown origin) by surface plasmon resonance method; type: nucleic-acid assay
In short: (§1)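 SPR: 5'-biotin DNA diluted to 1 μM and captured (1000 RU) on a sensor chip, with a blank cell as reference. Running buffers: Py33 in 20 mM MES pH 5.8, 100 mM KCl, 0.05% Tween-20; Pu27 and duplex in 50 mM Tris-HCl pH 7.4, 100 mM KCl. Six ligand concentrations serially diluted from DMSO stock. Association 260 s, dissociation 300 s at 25 °C; NaOH regeneration; blank sensorgrams subtracted.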

dsDNA = assay: Binding affinity to 5'-biotin labeled duplex DNA (unknown origin) by surface plasmon resonance method; type: nucleic-acid assay; in short: as §1
[4] = Stabilization of c-myc promoter i-motif DNA Py33 (unknown origin) by 1H NMR spectra analysis
In short: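 1D ¹H NMR titration with water suppression at 25 °C on a 600 MHz spectrometer. DNA at 0.5 mM in 10% D₂O/90% H₂O: Pu27 in 10 mM Tris-HCl pH 7.4, Py33 in 1× BPES pH 6.4. Annealed at 95 °C for 5 min before titration; ligand stock in d₆-DMSO.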

HeLa = assay: Antiproliferative activity against human Hela cells after 48 hrs by MTT assay; type: functional, cell-based
In short: (§2)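 Cells seeded at 5.0×10^3 per well, pre-incubated 12 h at 37 °C, 5% CO2, then exposed to compounds for 48 h; DMSO-only control. MTT (2.5 mg/mL) added for 4 h, formazan dissolved in DMSO, absorbance at 570 nm. Each dose tested in triplicate; IC50 from percentage survival relative to negative control.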

U2OS = assay: Antiproliferative activity against human U2OS cells after 48 hrs by MTT assay; type: functional, cell-based; in short: as §2
HCT-116 = assay: Antiproliferative activity against human HCT-116 cells after 48 hrs by MTT assay; type: functional, cell-based; details: HCT-116, 48 h; in short: as §2
[5] = Drug uptake in human SiHa cells; type: ADME, cell-based
Quadruplex DNA [6] = assay: Binding affinity to c-myc wild-type promoter G-quadruplex/i-motif (unknown origin) expressed in human SiHa cells assessed as reduction in c-myc transcription by measuring decrease in ratio of renilla/firefly luciferase activity after 48 hrs by dual-luciferase reporter assay; type: cell-based; details: dose microM 0.025-0.1, time 48.0 hrs
In short: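 SiHa cells transfected with 200 ng psiCHECK2 plasmid carrying wild-type, mutant or deleted c-myc promoter. Compounds added 8 h after transfection, then incubated 48 h at 37 °C. Cells washed with ice-cold PBS; Renilla/firefly activity ratio read by dual-luciferase assay.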

Quadruplex DNA [7] = assay: Binding affinity to c-myc promoter G-quadruplex/i-motif in human SiHa cells assessed as reduction in c-myc mRNA level at 1.25 uM incubated for 24 hrs by qRT-PCR analysis; type: cell-based; design: scale not given: the % may be the effect or the level left
In short: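 SiHa cells at 0, 0.625, 1.25 and 2.5 μM for 24 h; DMSO control. Total RNA extracted with TRIzol. 1.5 μg RNA reverse-transcribed with oligo dT18 and M-MLV (42 °C 60 min). PCR of 30 cycles (95/58/72 °C), products run on 1.2% agarose. β-actin as internal control; three repeats.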

Quadruplex DNA [8] = assay: Binding affinity to c-myc promoter G-quadruplex/i-motif in human SiHa cells assessed as reduction in c-myc expression at 1.25 uM incubated for 24 hrs by Western blot analysis; type: cell-based; design: scale not given: the % may be the effect or the level left
In short: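 SiHa cells treated 24 h at 0, 0.625, 1.25 and 2.5 μM, then lysed in buffer with 1 mM PMSF. Protein measured by BCA, equal loads run on 8% gel and blotted to PVDF. Probed with anti-c-MYC and anti-β-actin (loading control), HRP anti-rabbit secondary, chemiluminescence read-out.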

SiHa [9] = assay: Induction of cell cycle arrest in human SiHa cells assessed as accumulation of cells at G2/M phase at 0.15 uM after 24 hrs by propidium iodide staining based flow cytometry (reference value: 29.71%); type: functional
SiHa [10] = assay: Induction of cell cycle arrest in human SiHa cells assessed as accumulation of cells at G0/G1 phase at 0.30 uM after 24 hrs by propidium iodide staining based flow cytometry (reference value: 42.28%); type: functional; details: dose 0.3 µM
SiHa [11] = assay: Induction of cell cycle arrest in human SiHa cells assessed as accumulation of cells at G2/M phase at 0.30 uM after 24 hrs by propidium iodide staining based flow cytometry (reference value: 29.71%); type: functional; details: dose 0.3 µM
SiHa [12] = assay: Induction of apoptosis in human SiHa cells assessed as early apoptotic cells at 0.6 uM after 24 hrs by annexin V/FITC-propidium iodide staining-based flow cytometric method ( Rvb = 0.3%); type: functional
SiHa [13] = assay: Induction of apoptosis in human SiHa cells assessed as late apoptotic cells at 2.4 uM after 24 hrs by annexin V/FITC-propidium iodide staining-based flow cytometric method ( Rvb = 0.4%); type: functional
SiHa [14] = assay: Induction of apoptosis in human SiHa cells assessed as decrease in caspase-7 level incubated for 24 hrs by Western blot analysis; type: functional, cell-based; details: dose microM 0.6-2.4, time 24.0 hrs
SiHa [15] = assay: Induction of apoptosis in human SiHa cells assessed as decrease in caspase-9 level incubated for 24 hrs by Western blot analysis; type: functional, cell-based; details: dose microM 0.6-2.4, time 24.0 hrs
Raji = assay: Antiproliferative activity against human Raji cells after 48 hrs by MTT assay; type: functional, cell-based
CA46 [16] = assay: Antiproliferative activity against human CA46 cells after 48 hrs by MTT assay; type: functional, cell-based
CA46 [17] = assay: Induction of cell cycle arrest in human CA46 cells assessed as accumulation of cells at G2/M phase at 0.15 to 0.6 uM after 24 hrs by propidium iodide staining based flow cytometry; type: functional; details: dose microM 0.15-0.6, time 24.0 hrs
CA46 [18] = assay: Induction of apoptosis in human CA46 cells at 0.6 to 2.4 uM after 24 hrs by propidium iodide staining based flow cytometry; type: functional, cell-based; details: dose microM 0.6-2.4, time 24.0 hrs
[19] = Toxicity in BALB/c nude mouse xenografted with human SiHa cells assessed as effect on body weight at 15 mg/kg, ip administered once per 2 days for 18 days; type: organism-based; details: in vivo, 432 h, time 18 day
In short: (§3)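 SiHa tumour fragments passaged from donor mice implanted in the underarm of female BALB/c nude mice (six per group). Compound given at 15 mg/kg ip once every two days for 18 days, with saline and cisplatin 0.2 mg/kg control groups. Body weight recorded every two days; at day 18 mice were sacrificed and organs weighed.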

[20] = Toxicity in BALB/c nude mouse xenografted with human SiHa cells assessed as effect on kidney weight at 15 mg/kg, ip administered once per 2 days for 18 days; type: organism-based; details: in vivo, 432 h, time 18 day; in short: as §3

ΔTm [1]: 4.5 °C | Activity [2]: Active | Kd (Quadruplex DNA [3]): 7700 nM | Kd (dsDNA): 18500 nM | Activity [4]: Active | IC50 (HeLa): 450 nM | IC50 (U2OS): 310 nM | IC50 (HCT-116): 150 nM | Drug uptake [5]: Active
SMILES: Cc1ccc2nc3ccc(C)cc3c(NCCCNCCNCCCNc3c4cc(C)ccc4nc4ccc(C)cc34)c2c1
Activity (Quadruplex DNA [6]): Dose-dependent effect | Activity (Quadruplex DNA [7]): 40.1% | Activity (Quadruplex DNA [8]): < 39.8% | Activity (SiHa [9]): 34.13% | Activity (SiHa [10]): 30.44% | Activity (SiHa [11]): 42.47% | Activity (SiHa [12]): 18.1% | Activity (SiHa [13]): 27.5% | Activity (SiHa [14]): Dose-dependent effect | Activity (SiHa [15]): Dose-dependent effect | Activity (Raji): Active | Activity (CA46 [16]): inactive | Activity (CA46 [17]): inactive | Activity (CA46 [18]): inactive | Activity [19]: Non-Toxic | Activity [20]: Non-Toxic
